{"data": "Results of several laboratories", "CDK5 with p25": "Cyclin-dependent kinase 5, with p25 (CDK5, Homo sapiens, UniProt Q00535)", "CDK5": "Cyclin-dependent kinase 5 (CDK5, Homo sapiens, UniProt Q00535)", "CDK5 with p35": "Cyclin-dependent kinase 5, with p35 (CDK5, Homo sapiens, UniProt Q00535)"}
{"SMILES": "Cc1cc(NC(=O)c2cccc3cc(-c4cccc5[nH]nc(N)c45)ccc23)ccc1F", "target": "CDK5 with p25", "assay": "enzyme activity, inhibitor", "conditions": "0.1 µM", "measurement": "activity vs control", "result": "94%"}
{"SMILES": "CS(=O)(=O)N1CCCC(NC(=O)[C@H](CCC2CCCCC2)NC(=O)c2ccc(CNC(=O)c3cnc4ccccn34)cc2)C1 (stereo partly shown)", "target": "CDK5", "assay": "cell-free assay, competition with immobilised ligand", "conditions": "0.1 µM", "measurement": "remaining binding", "result": "100%"}
{"SMILES": "O=C1NC(=O)c2cc(Nc3ccc(F)cc3)c(Nc3ccc(F)cc3)cc21", "target": "CDK5 with p25", "assay": "cell-free assay", "conditions": "0.5 µM", "measurement": "remaining signal", "result": "85.9%"}
{"SMILES": "CC(C)c1ccc(NC(=O)c2cccs2)c(-c2nc3ccccc3[nH]c2=O)c1", "target": "CDK5 with p25", "assay": "enzyme activity, inhibitor", "conditions": "1 µM", "measurement": "activity vs control", "result": "95%"}
{"SMILES": "Nc1nc(Nc2ccc(S(N)(=O)=O)cc2)nn1C(=O)c1c(F)cccc1F", "target": "CDK5 with p25", "assay": "cell-free assay", "conditions": "0.5 µM", "measurement": "remaining signal", "result": "2.54%"}
{"SMILES": "CCCOc1ccc(OC)c(F)c1C(=O)c1ccc(C(=O)N[C@@H]2CNC[C@H]2NC(=O)c2ccc3[nH]ncc3c2)cc1", "target": "CDK5 with p25", "assay": "enzyme activity, inhibitor", "conditions": "10 µM", "measurement": "remaining activity", "result": "1%"}
{"SMILES": "COc1ccc2c(c1)O[C@@H](c1ccc(OC)c(OC)c1)C[C@H]2NC(=O)C1(c2ccc3c(c2)OC(F)(F)O3)CC1", "target": "CDK5", "assay": "cell-free assay, competition with immobilised ligand", "conditions": "1 µM", "measurement": "remaining binding", "result": "100%"}
{"SMILES": "Cc1ccc(C(=O)NCc2ccsc2)cc1C#Cc1cn(C(C)C)c2ncnc(N)c12", "target": "CDK5 with p35", "assay": "enzyme activity, inhibitor", "conditions": "1 µM", "measurement": "activity vs control", "result": "96%"}
{"SMILES": "O=C1Nc2ccc(Cl)cc2C1=Cc1cc(Cl)c(O)c(Cl)c1", "target": "CDK5 with p25", "assay": "cell-free assay", "conditions": "0.5 µM", "measurement": "remaining signal", "result": "82.6%"}
{"SMILES": "CC(C)CC(=O)N1CCc2nc(-c3ccc(Br)cc3)nc(N(C)Cc3ccccc3)c2C1", "target": "CDK5", "assay": "cell-free assay, competition with immobilised ligand", "conditions": "0.1 µM", "measurement": "remaining binding", "result": "100%"}
{"SMILES": "N#CCCc1ccc2c(c1)-c1[nH]c3ccc([N+](=O)[O-])cc3c1CC(=O)N2", "target": "CDK5 with p25", "assay": "cell-free assay", "conditions": "0.5 µM", "measurement": "remaining signal", "result": "5.79%"}
{"SMILES": "CO[C@@H](C)c1c(Nc2ccc([C@@H](N(C)C(=O)C3CCS(=O)(=O)CC3)C(F)(F)F)cc2)cnc2cc(Cl)nn12", "target": "CDK5", "assay": "cell-free assay, competition with immobilised ligand", "conditions": "1 µM", "measurement": "remaining binding", "result": "99%"}
{"SMILES": "CC[C@H](C)[C@H](NC(=O)[C@H](CCC(N)=O)NC(=O)[C@H](CC(C)C)NC(=O)[C@H](CCSC)NC(=O)[C@H](CCCCN)NC(=O)[C@H](CO)NC(=O)[C@H](CO)NC(=O)[C@H](CCSC)NC(=O)[C@H](CC(C)C)NC(=O)[C@H](CC(N)=O)NC(=O)[C@@H](NC(=O)[C@@H](NC(=O)[C@H](CO)NC(=O)[C@H](CC(C)C)NC(=O)[C@H](CS)NC(=O)[C@H](CCCNC(=N)N)NC(=O)[C@H](CC(=O)O)NC(=O)[C@H](Cc1c[nH]c2ccccc12)NC(=O)[C@H](Cc1ccccc1)NC(=O)[C@H](C)NC(=O)[C@H](CCC(=O)O)NC(=O)[C@@H](N)CCCCN)C(C)C)[C@@H](C)CC)C(=O)N[C@@H](CC(N)=O)C(=O)N[C@@H](C)C(=O)O", "target": "CDK5 with p25", "assay": "enzyme activity, inhibitor, radiometric", "conditions": "100 µM, 20 min", "measurement": "remaining activity", "result": "59%"}
{"SMILES": "O=C1NC(c2ccccn2)Sc2ccccc21 (stereo not shown)", "target": "CDK5", "assay": "cell-free assay, competition with immobilised ligand", "conditions": "1 µM", "measurement": "remaining binding", "result": "86%"}
{"SMILES": "Oc1ccc(-c2nc(-c3ccncc3)c(-c3ccc(F)cc3)[nH]2)cc1", "target": "CDK5 with p25", "assay": "cell-free assay", "conditions": "0.5 µM", "measurement": "remaining signal", "result": "96%"}
{"SMILES": "Cc1ccc(NC(=O)c2ccc(C)c(C(F)(F)F)c2)cc1C#Cc1nn(C2CCC(O)CC2)c2ncnc(N)c12 (stereo not shown)", "target": "CDK5 with p35", "assay": "cell-free assay", "conditions": "10 µM", "measurement": "remaining signal", "result": "127%"}
